Test results as given in ChEMBL document CHEMBL1148492, “Synthesis and structure-activity relationship study of potent cytotoxic analogues of the marine alkaloid Lamellarin D” (2006).
Calls of active or inactive are those of the source. No cut-off for these calls is given here.

How the values were obtained:
A549 [1] = test: Antiproliferative activity against human A549 cell line after 72 hrs by SRB assay at 10 ug/mL; type: functional, cell-based
HT-29 [2] = test: Antiproliferative activity against human HT29 cell line after 72 hrs by SRB assay; type: functional; details: HT-29, 72 h
Procedure, shortened: (§1)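 Cells seeded at 5×10³/well in RPMI and allowed to attach in drug-free medium for 18 h. Compounds were added in DMSO/H2O (3:7) and exposure was continuous for 72 h. Cells were then fixed with cold 50% TCA for 60 min at 4°C, stained with 0.4% SRB in 1% acetic acid for 10 min at room temperature, solubilized in Tris, and OD was read at 490 nm. GI50 was derived from 100×[(T−T0)/(C−T0)]=50.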

MDA-MB-231 [3] = test: Antiproliferative activity against human MDA-MB-231 cell line after 72 hrs by SRB assay; type: functional; details: MDA-MB-231, 72 h; procedure, shortened: as §1
A549 [4] = test: Antiproliferative activity against human A549 cell line after 72 hrs by SRB assay; type: functional; details: A549, 72 h; procedure, shortened: as §1
HT-29 [5] = test: Antiproliferative activity against human HT29 cell line after 72 hrs by SRB assay at 10 ug/mL; type: functional, cell-based
MDA-MB-231 [6] = test: Antiproliferative activity against human MDA-MB-231 cell line after 72 hrs by SRB assay at 10 ug/mL; type: functional, cell-based

| SMILES | Activity (A549 [1]) | GI50 (HT-29 [2]) [µM] | GI50 (MDA-MB-231 [3]) [µM] | GI50 (A549 [4]) [µM] | Activity (HT-29 [5]) | Activity (MDA-MB-231 [6]) |
| --- | --- | --- | --- | --- | --- | --- |
| COC(=O)c1c(-c2ccc(OC)cc2)c(-c2ccc(OC)cc2)c2c3cc(OC)c(O)cc3ccn12 | inactive | 9.7 | 9.9 | – | – | – |
| COC(=O)c1c(-c2ccc(OC)c(OC)c2)c(-c2ccc(OC)c(OC)c2)c2n1CCc1cc(OC(C)C)c(OC)cc1-2 | – | 1 | 0.98 | 0.81 | – | – |
| COC(=O)c1cc(-c2cc(OC)c(OC)c(OC)c2)c2n1CCc1cc(OC(C)C)c(OC)cc1-2 | inactive | – | – | – | inactive | inactive |
| COC(=O)c1cc(-c2cc(OC)ccc2OC)c2n1CCc1cc(O)c(OC)cc1-2 | inactive | – | 12.7 | – | inactive | – |
| COC(=O)c1c(-c2cccs2)c(-c2cccs2)c2n1CCc1cc(OC(C)C)c(OC)cc1-2 | inactive | – | – | – | inactive | inactive |
| COC(=O)c1c(-c2cccc([N+](=O)[O-])c2)c(-c2cccc([N+](=O)[O-])c2)c2n1CCc1cc(O)c(OC)cc1-2 | – | 11.3 | 10.1 | 18 | – | – |
| COC(=O)c1c(-c2ccc(O)cc2)c(-c2ccc(O)cc2)c2n1CCc1cc(O)c(OC)cc1-2 | inactive | – | – | – | inactive | inactive |
| COC(=O)c1c(-c2ccc(O)c(OC)c2)c(-c2ccc(O)c(OC)c2)c2n1CCc1cc(OC(C)C)c(OC)cc1-2 | – | 6.9 | 7.1 | 14.7 | – | – |
| COC(=O)c1c(-c2ccc(O)cc2)c(-c2ccc(O)c(OC)c2)c2c3cc(OC)c(O)cc3ccn12 | – | 10.1 | 15 | 9.8 | – | – |
| COC(=O)c1c(-c2ccc(O)cc2O)c(-c2cccc(O)c2)c2c3cc(OC)c(O)cc3ccn12 | – | – | 10.6 | 20.8 | inactive | – |
| COC(=O)c1c(-c2cccs2)c(-c2cccs2)c2c3cc(OC)c(OC(C)C)cc3ccn12 | inactive | – | – | – | inactive | inactive |
| COC(=O)c1c(-c2cc(O)c(O)cc2O)c(-c2cc(OC)ccc2OC)c2c3cc(OC)c(O)cc3ccn12 | – | 7.1 | 3.2 | 4.7 | – | – |
| COC(=O)c1c(-c2cc(O)c(O)cc2O)c(-c2cc(OC)ccc2OC)c2n1CCc1cc(O)c(OC)cc1-2 | – | 8.4 | 10.5 | 13.7 | – | – |
| COC(=O)c1c(-c2ccc(OC)c(OC)c2)c(-c2ccc(OC)c(OC)c2)c2c3cc(OC)c(O)cc3ccn12 | inactive | – | – | – | inactive | inactive |
| COC(=O)c1cc(-c2cccs2)c2c3cc(OC)c(O)cc3ccn12 | inactive | – | 26.3 | – | inactive | – |
| COC(=O)c1c(-c2cccs2)c(-c2cccs2)c2c3cc(OC)c(O)cc3ccn12 | – | – | 19.7 | 20.4 | inactive | – |
| COC(=O)c1cc(-c2ccc(O)c(OC)c2)c2c3cc(OC)c(O)cc3ccn12 | – | 23.9 | 11.2 | 10.9 | – | – |
| COC(=O)c1c(-c2ccc(OC)c(OC)c2)c(-c2ccc(O)c(OC)c2)c2c3cc(OC)c(O)cc3ccn12 | inactive | – | – | – | inactive | inactive |
| COC(=O)c1cc(-c2ccc(N(C)C)cc2)c2n1CCc1cc(OC(C)C)c(OC)cc1-2 | inactive | – | – | – | inactive | inactive |
| COC(=O)c1c(-c2cc(OC)c(OC(C)C)cc2OC(C)C)c(-c2ccc(OC(C)C)c(OC)c2)c2c3cc(OC)c(OC(C)C)cc3ccn12 | inactive | 13.6 | – | – | – | inactive |
| COC(=O)c1c(-c2ccc(O)cc2)c(-c2ccc(O)cc2)c2c3cc(OC)c(O)cc3ccn12 | – | 9.8 | 4.1 | 3.5 | – | – |
| COC(=O)c1c(-c2ccc(OC(F)(F)F)cc2)c(-c2ccc(OC(F)(F)F)cc2)c2c3cc(OC)c(O)cc3ccn12 | inactive | – | – | – | inactive | inactive |
| COC(=O)c1c(-c2ccc(O)c(OC)c2)c(-c2ccc(O)c(OC)c2)c2n1CCc1cc(O)c(OC)cc1-2 | – | – | 8.5 | 14.3 | inactive | – |

| SMILES | Activity (A549 [1]) | GI50 (HT-29 [2]) [µM] | GI50 (MDA-MB-231 [3]) [µM] | GI50 (A549 [4]) [µM] | Activity (HT-29 [5]) | Activity (MDA-MB-231 [6]) |
| --- | --- | --- | --- | --- | --- | --- |
| COC(=O)c1c(-c2cccc([N+](=O)[O-])c2)c(-c2cccc([N+](=O)[O-])c2)c2c3cc(OC)c(O)cc3ccn12 | inactive | 8.9 | 18.3 | – | – | – |
| COC(=O)c1c(-c2ccc(OC(F)(F)F)cc2)c(-c2ccc(OC(F)(F)F)cc2)c2n1CCc1cc(O)c(OC)cc1-2 | inactive | – | – | – | inactive | inactive |
| COC(=O)c1c(-c2ccc(OC)cc2)c(-c2ccc(OC)cc2)c2n1CCc1cc(O)c(OC)cc1-2 | – | 10.3 | 14.4 | 9.2 | – | – |
| COC(=O)c1c(-c2cc(OC)c(O)cc2OC)c(-c2ccc(O)c(OC)c2)c2n1CCc1cc(O)c(OC)cc1-2 | – | – | 7.6 | 8.9 | inactive | – |
| COC(=O)c1cc(-c2ccc(N(C)C)cc2)c2n1CCc1cc(O)c(OC)cc1-2 | inactive | – | – | – | inactive | inactive |
| COC(=O)c1c(-c2cccc(O)c2)c(-c2cccc(O)c2)c2c3cc(OC)c(O)cc3ccn12 | – | 18.4 | 7.2 | 6.3 | – | – |
| COC(=O)c1cc(-c2cc(OC)ccc2OC)c2c3cc(OC)c(O)cc3ccn12 | – | – | 19.9 | 13.3 | inactive | – |
| COC(=O)c1cc(-c2cc(OC)c(OC)c(OC)c2)c2c3cc(OC)c(O)cc3ccn12 | inactive | – | – | – | inactive | inactive |
| COC(=O)c1c(-c2cc(OC)c(O)cc2OC)c(-c2ccc(O)c(OC)c2)c2c3cc(OC)c(O)cc3ccn12 | inactive | – | – | – | inactive | inactive |
| COC(=O)c1c(-c2ccc(N(C)C)cc2)c(-c2ccc(N(C)C)cc2)c2n1CCc1cc(O)c(OC)cc1-2 | inactive | – | 13.7 | – | inactive | – |
| COC(=O)c1cc(-c2ccc(O)c(OC)c2)c2n1CCc1cc(O)c(OC)cc1-2 | – | 18 | 22.3 | 14.2 | – | – |
| COC(=O)c1cc(-c2ccc(OC(C)C)c(OC)c2)c2n1CCc1cc(OC(C)C)c(OC)cc1-2 | inactive | – | – | – | inactive | inactive |
| COC(=O)c1c(-c2cc(OC)c(O)cc2O)c(-c2ccc(O)c(OC)c2)c2n1CCc1cc(O)c(OC)cc1-2 | – | 17.1 | 3.1 | 5 | – | – |
| COC(=O)c1c(-c2ccc(OC)c(OC)c2)c(-c2ccc(OC)c(OC)c2)c2n1CCc1cc(O)c(OC)cc1-2 | – | – | 7.7 | 11.2 | inactive | – |
| COC(=O)c1c(-c2cc(OC)c(OC(C)C)cc2OC(C)C)c(-c2ccc(OC(C)C)c(OC)c2)c2n1CCc1cc(OC(C)C)c(OC)cc1-2 | inactive | – | – | – | inactive | inactive |
| COc1cc(-c2c3c4cc(OC)c(O)cc4oc(=O)c3n3ccc4cc(O)c(OC)cc4c23)ccc1O [LAMELLARIN D] | – | 5.1 | 0.25 | 0.2 | – | – |
| COC(=O)c1c(-c2ccc(O)cc2O)c(-c2cccc(O)c2)c2n1CCc1cc(O)c(OC)cc1-2 | inactive | – | – | – | inactive | inactive |
| COC(=O)c1c(-c2cc(OC)c(OC)c(OC)c2)c(-c2cc(OC)c(OC)c(OC)c2)c2c3cc(OC)c(O)cc3ccn12 | inactive | – | – | – | inactive | inactive |
| COC(=O)c1c(-c2ccc(O)c(OC)c2)c(-c2ccc(O)c(OC)c2)c2c3cc(OC)c(O)cc3ccn12 | – | 8.1 | 7.5 | 7.1 | – | – |
| COC(=O)c1cc(-c2ccc(O)c(OC)c2)c2n1CCc1cc(OC(C)C)c(OC)cc1-2 | – | 18.1 | 19 | 20.3 | – | – |
| COC(=O)c1c(-c2cc(OC)c(OC)c(OC)c2)c(-c2cc(OC)c(OC)c(OC)c2)c2n1CCc1cc(OC(C)C)c(OC)cc1-2 | – | 34 | – | 67.9 | – | inactive |
| COC(=O)c1c(-c2cc(OC)c(O)cc2O)c(-c2ccc(O)c(OC)c2)c2c3cc(OC)c(O)cc3ccn12 | – | 7.9 | 0.71 | 0.45 | – | – |
| COC(=O)c1c(-c2ccc(OC)c(OC)c2O)c(-c2cccc(O)c2)c2n1CCc1cc(O)c(OC)cc1-2 | – | – | 15.7 | 14.7 | inactive | – |
